Measured values as given in ChEMBL document CHEMBL1165878, “First biological evaluation of developed 3-benzyloxyfluorenes as novel class of MDR modulators” (Eur J Med Chem, 2010).

How the values were obtained:
[1] = Lipophilicity, log P of the compound; format: physicochemical; settings: octanol/water
[2] = molecular target: T1, ATP-dependent translocase ABCB1 (Homo sapiens, UniProt P08183); assay: Inhibition of ABCB1 efflux pump-mediated rhodamine 123 uptake expressed in mouse L5178Y cells assessed as fluorescence activity ratio at 1 uM; format: cell-based
T1 sequence (P08183 whole entry): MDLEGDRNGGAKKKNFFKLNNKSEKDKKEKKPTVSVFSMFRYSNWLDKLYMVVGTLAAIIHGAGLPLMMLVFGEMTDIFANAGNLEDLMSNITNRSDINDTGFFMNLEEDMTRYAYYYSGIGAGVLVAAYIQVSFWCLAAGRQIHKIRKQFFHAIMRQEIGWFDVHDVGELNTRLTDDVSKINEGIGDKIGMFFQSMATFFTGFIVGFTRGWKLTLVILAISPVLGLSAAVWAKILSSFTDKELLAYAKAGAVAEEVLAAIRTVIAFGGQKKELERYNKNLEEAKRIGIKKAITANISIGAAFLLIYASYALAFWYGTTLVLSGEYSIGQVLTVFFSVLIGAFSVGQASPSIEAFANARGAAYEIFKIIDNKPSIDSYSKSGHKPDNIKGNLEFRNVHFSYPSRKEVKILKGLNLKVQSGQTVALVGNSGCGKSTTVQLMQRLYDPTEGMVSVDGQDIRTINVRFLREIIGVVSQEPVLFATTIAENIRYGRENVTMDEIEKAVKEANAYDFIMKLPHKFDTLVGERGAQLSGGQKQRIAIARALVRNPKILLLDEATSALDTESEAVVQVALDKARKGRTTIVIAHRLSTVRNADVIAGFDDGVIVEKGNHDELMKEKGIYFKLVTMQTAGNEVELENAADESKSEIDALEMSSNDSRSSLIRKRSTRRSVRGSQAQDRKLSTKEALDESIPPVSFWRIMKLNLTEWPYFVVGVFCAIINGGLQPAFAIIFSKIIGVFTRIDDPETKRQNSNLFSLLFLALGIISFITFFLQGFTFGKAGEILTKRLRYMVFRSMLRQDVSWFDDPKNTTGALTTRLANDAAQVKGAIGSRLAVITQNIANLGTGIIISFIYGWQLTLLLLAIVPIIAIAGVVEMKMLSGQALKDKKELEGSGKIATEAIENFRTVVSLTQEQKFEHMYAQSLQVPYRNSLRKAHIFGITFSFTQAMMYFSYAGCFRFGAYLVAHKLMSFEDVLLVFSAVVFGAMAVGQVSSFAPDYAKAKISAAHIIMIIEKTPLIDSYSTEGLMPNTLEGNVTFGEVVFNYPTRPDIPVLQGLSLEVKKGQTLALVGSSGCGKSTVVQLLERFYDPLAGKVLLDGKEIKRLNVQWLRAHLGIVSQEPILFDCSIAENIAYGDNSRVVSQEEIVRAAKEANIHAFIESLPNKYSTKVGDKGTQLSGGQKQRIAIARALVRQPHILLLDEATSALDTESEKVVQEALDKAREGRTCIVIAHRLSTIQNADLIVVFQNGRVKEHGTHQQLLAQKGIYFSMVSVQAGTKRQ

[3] = molecular target: T1, ATP-dependent translocase ABCB1; assay: Inhibition of ABCB1 efflux pump-mediated rhodamine 123 uptake expressed in mouse L5178Y cells assessed as fluorescence activity ratio at 10 uM; format: cell-based
In short: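 Mouse T lymphoma L5178Y parental line and an mdr1-retrovirally transfected subline overexpressing only ABCB1, grown in McCoy's 5A with 10% heat-inactivated horse serum and 2 mM glutamine. Rhodamine 123 uptake measured by flow cytometry, 1 ×10⁴ cells each, after resuspension in PBS. FAR = fluorescence of treated ABCB1 subline over parental line, each corrected to untreated control; mean of two determinations.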

Oc1ccc2oc3ncc(OCc4ccc(Cl)cc4)c(-c4ccc(Cl)cc4)c3c2c1
logP [1]: 6.59
Ratio [2]: 1.11
Ratio [3]: 5.92

Oc1ccc2oc3ncc(OCc4cccc(Cl)c4)c(-c4cccc(Cl)c4)c3c2c1
logP [1]: 6.59
Ratio [2]: 1
Ratio [3]: 17.14

Oc1ccc2oc3ncc(OCc4ccc(Cl)cc4)c(-c4cccc(Cl)c4)c3c2c1
logP [1]: 6.59
Ratio [2]: 1.81
Ratio [3]: 2.61

Oc1ccc2oc3ncc(OCc4ccc(Cl)cc4)c(-c4ccccc4)c3c2c1
logP [1]: 5.97
Ratio [2]: 1.23
Ratio [3]: 56.85

Oc1ccc2oc3ncc(OCc4ccccc4)c(-c4ccc(Cl)cc4)c3c2c1
logP [1]: 5.97
Ratio [2]: 3.04
Ratio [3]: 95.58

Oc1ccc2oc3ncc(OCc4ccccc4)c(-c4cccc(Cl)c4)c3c2c1
logP [1]: 5.97
Ratio [2]: 1.35
Ratio [3]: 10.47

Oc1ccc2oc3ncc(OCc4cccc(Cl)c4)c(-c4ccccc4)c3c2c1
logP [1]: 5.97
Ratio [2]: 1.26
Ratio [3]: 57.42

Oc1ccc2oc3ncc(OCc4ccccc4)c(-c4ccccc4)c3c2c1
logP [1]: 5.38
Ratio [2]: 1.75
Ratio [3]: 34.49

Oc1ccc2oc3ncc(OCc4cccc(Cl)c4)c(-c4ccc(Cl)cc4)c3c2c1
logP [1]: 6.59
Ratio [2]: 1.53
Ratio [3]: 21.48
